Mot1-301 SUMO: yeast Mot1-301 growth rescue at high temperature, primary screen, SUMOylation pathway inhibitor project, S. cerevisiae, ATP luminescence, 38.5C; actives 1% (n = 320,000); growth rescue, % at 18.8 µM; S. cerevisiae Mot1-301 growth rescue; percent above DMSO median, 100 means doubled; AID 2716, 2010;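 active = every valid replicate shows activation above 250% relative to neutral control wells; inactive = the rest, any valid replicate at or below 250%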
KCNQ1 block: inhibitors of human KCNQ1 channel, primary screen, cell-based, thallium flux, high-throughput; B-score at 10 µM; CHO-K1 KCNQ1, FluxOR thallium flux fluorescence; active compounds read high; Potassium voltage-gated channel subfamily KQT member 1 (Homo sapiens), P51787; AID 2642, 2010; actives 1.3% (n = 310,000);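 active = compounds whose thallium flux B-score, printed positive for inhibition, exceeds three library SD while starting fluorescence stays within three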;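 note: channel opened by potassium depolarization with thallium stimulus after 20 min compound exposure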
KCC2 mod: KCC2 cotransporter modulators, thallium flux, primary screen, cell-based, HEK293 KCC2, FluoZin-2 fluorescence, MLSMR; Solute carrier family 12 member 5 (Homo sapiens), Q9H2X9; B-score of Tl+ flux slope (higher = more flux/activation; lower = inhibition) at 10 µM; actives 2.2% (n = 190,000); KCC2 cells, thallium flux FluoZin-2 fluorescence;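 active = thallium flux slope and its plate-corrected score both differing from the plate sample mean at a set confidence after two filtering rounds, in either direction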;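 note: slope of fluorescence scaled to starting intensity during 10 to 20 s after thallium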
KCNQ1 pot: potentiators or activators of KCNQ1 channel, primary screen, cell-based, thallium flux, high-throughput. AID 2648, 2010. actives 0.35% (n = 310,000). CHO-K1 KCNQ1, thallium flux FluxOR fluorescence; active compounds read high. Potassium voltage-gated channel subfamily KQT member 1 (Homo sapiens), P51787. B-score at 10 µM;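 active = fluorescence ratio B-score, a plate-corrected score, at least three library SD, with initial intensity B-score within 5 SD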
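System: Stable KCNQ1 CHO-K1 line | Incubation: 90 min dye loading and 20 min compound exposure, both at room temperature | Measure: Ratio B score | Medium: Assay buffer for compound exposure, DMSO matched across wells | Compound dosing: Single-concentration screen | Probe or stimulus: K+/Tl+ depolarizing stimulus | Measured by: Kinetic FluxOR fluorescence, 10 s baseline plus 110 s post-stimulus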
AI-2 QS mod: Vibrio harveyi AI-2 quorum sensing modulators, primary screen, JMH597 strain, luminescence/OD600 ratio; Vibrio harveyi JMH597 AI-2 luminescence/OD600 ratio, 9 h; active compounds read low; strain lacks LuxN and CqsS sensors; 0 = neutral-control median; activity change, % at 7.5 µM; actives 0.4% (n = 300,000); AID 2094, 2009; in the data active = activity change below about -75%, passing the limit was not always enough;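 note: luminescence divided by OD600 gain over 9 h not by final OD600 alone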
hERG protect: hERG rescue from dofetilide block, primary screen, cell-based, CHO-hERG, FluxOR thallium flux, dofetilide IC70 | AID 1511, 2009 | Voltage-gated inwardly rectifying potassium channel KCNH2 (Homo sapiens), Q12809 | actives 0.51% (n = 310,000) | dofetilide IC70 present | activation (rescue from dofetilide block), less the hit threshold, % at 10 µM;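 active = activation above the mean of controls blocked by dofetilide plus 5 SD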;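 note: thallium influx through hERG after potassium depolarization seen as dye fluorescence rise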
Target sequence (Q12809 whole entry, looked up): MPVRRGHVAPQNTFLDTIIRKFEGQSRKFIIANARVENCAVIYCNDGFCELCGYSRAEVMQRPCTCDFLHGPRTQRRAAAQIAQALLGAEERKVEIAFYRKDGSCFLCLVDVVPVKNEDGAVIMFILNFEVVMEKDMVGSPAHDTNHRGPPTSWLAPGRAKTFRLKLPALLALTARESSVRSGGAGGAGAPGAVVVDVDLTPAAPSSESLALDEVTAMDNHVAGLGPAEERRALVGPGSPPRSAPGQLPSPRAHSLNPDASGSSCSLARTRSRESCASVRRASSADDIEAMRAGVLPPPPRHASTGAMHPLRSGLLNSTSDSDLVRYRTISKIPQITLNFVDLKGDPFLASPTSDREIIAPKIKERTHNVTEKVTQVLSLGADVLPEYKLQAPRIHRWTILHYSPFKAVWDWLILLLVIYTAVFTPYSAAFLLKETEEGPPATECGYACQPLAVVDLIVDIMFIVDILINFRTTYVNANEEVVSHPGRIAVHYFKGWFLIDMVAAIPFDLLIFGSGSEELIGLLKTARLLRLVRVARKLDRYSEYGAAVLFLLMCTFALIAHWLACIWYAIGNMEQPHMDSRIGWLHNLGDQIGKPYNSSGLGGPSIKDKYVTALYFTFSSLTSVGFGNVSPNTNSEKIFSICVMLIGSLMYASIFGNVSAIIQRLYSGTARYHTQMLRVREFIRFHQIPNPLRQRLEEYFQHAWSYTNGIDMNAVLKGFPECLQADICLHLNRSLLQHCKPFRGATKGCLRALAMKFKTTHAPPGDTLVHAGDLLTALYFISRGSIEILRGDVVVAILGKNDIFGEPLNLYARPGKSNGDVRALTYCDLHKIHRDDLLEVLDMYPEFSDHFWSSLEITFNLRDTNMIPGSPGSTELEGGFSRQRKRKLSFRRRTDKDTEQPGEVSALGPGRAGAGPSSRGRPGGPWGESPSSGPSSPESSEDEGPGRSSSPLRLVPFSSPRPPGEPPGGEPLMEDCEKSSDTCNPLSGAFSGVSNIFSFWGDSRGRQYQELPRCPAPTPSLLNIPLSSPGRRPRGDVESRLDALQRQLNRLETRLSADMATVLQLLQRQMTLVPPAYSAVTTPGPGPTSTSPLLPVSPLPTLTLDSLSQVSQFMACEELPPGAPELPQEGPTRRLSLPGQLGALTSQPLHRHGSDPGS
Yeast Mot1 SUMO: growth restoration of Mot1-301 yeast on galactose, dose response, SUMO pathway inhibitor project, whole organism, S. cerevisiae, ATP luminescence, cherry-picked samples; 2,300 tested, under 10 active; S. cerevisiae Mot1-301 galactose growth, 24 h; -100 = growth of slx-deleted rescue strain; shares compounds with Mot1-301 SUMO; growth activity, percent, % at 42 µM;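 active = Signal drops as the depositor expects, and the fitted half-maximal dose is no more than ten times the top valid tested dose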;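 note: more negative values mean stronger growth rescue toward the control strain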
Of the large screens only hits and unclear results are named; the others gave an inactive call (follow-up assays come after a bar, where shown). Shown are actives, neighbours in structure and some others; about 4.2% of the full set was active somewhere.

CCOC(=O)N1C2=NC(C(=O)OC)=C(C(=O)OC)[C@@H]3N(Cc4ccccc4)c4ccccc4[C@]23C[C@H]1C(=O)OC	none (no result: KCC2 mod)
C=CCNC(=O)c1onc(CSc2cccc(C)c2)c1C(=O)O	Mot1-301 SUMO 774.6 | Yeast Mot1 SUMO inactive
Cc1cccc(-c2nc(CS(=O)CC(=O)N3CC(C)CC(C)C3)c(C)o2)c1 (stereo not given)	none (no result: KCC2 mod)
O=C(c1cnn2c(C(F)(F)F)cc(-c3ccco3)nc12)N1CCCc2ccccc21	Mot1-301 SUMO 908 (no result: KCC2 mod) | Yeast Mot1 SUMO inactive
O=C(c1cccc(NS(=O)(=O)c2ccc(F)c(F)c2)c1)N1CCN(Cc2ccccc2)CC1	none
O=C(CN1c2cccc3cccc(c23)S1(=O)=O)Nc1ccc(F)c(F)c1F	none (no result: KCNQ1 block, KCC2 mod, KCNQ1 pot, AI-2 QS mod, hERG protect)
COc1ccc(-c2nnc(SCC(C)C)o2)cc1	Mot1-301 SUMO 584 | Yeast Mot1 SUMO inactive
CCN(CC)c1ncnc2ccc(Br)cc12	Mot1-301 SUMO 410 | Yeast Mot1 SUMO inactive
Cc1sc2ncnc(Nc3ccccc3)c2c1C	Mot1-301 SUMO 370.8 | Yeast Mot1 SUMO inactive
Cc1nc(CC(=O)N/N=C/c2ccc(OCC(=O)O)cc2)cs1	Mot1-301 SUMO 571.3 | Yeast Mot1 SUMO inactive
CC(C)(C)OC(=O)C[C@H]1C/C=C\C[C@H](CC(=O)N[C@H](CO)Cc2ccccc2)C(=O)N[C@@H](Cc2ccccc2)COC1=O	none (no result: KCNQ1 block, KCC2 mod, KCNQ1 pot, AI-2 QS mod, hERG protect)
CC1(C)CC2(CCO1)OC(=O)CC2C(=O)Nc1cccc2ccccc12 (stereo not given)	none
COCCN1C=C(C(=O)OC)C(c2cc3c(cc2Br)OCO3)C(C(=O)OC)=C1	Mot1-301 SUMO 556.6 (no result: KCC2 mod) | Yeast Mot1 SUMO inactive
Cc1ccc2c(c1)N(CC(=O)N1CCCCC1)C(=O)C(C)O2 (stereo not given)	none (no result: KCC2 mod)
CC1(C)C2CC[C@]3(C)C(CC=C4[C@@H]5C[C@@](C)(CO)[C@@H](O)C[C@]56C[C@@H](OC6=O)[C@]43C)[C@@]2(C)CC[C@@H]1O (stereo not given in full)	Mot1-301 SUMO 369 (no result: KCC2 mod) | Yeast Mot1 SUMO inactive
Cc1cc(C)nc(NC(=NCCc2c[nH]c3ccccc23)NC(=O)Nc2ccc(Cl)c(Cl)c2)n1	none (no result: Mot1-301 SUMO)
O=C1c2ccccc2S(=O)(=O)N1Cc1cc(=O)n2ccsc2n1	Mot1-301 SUMO 383 | Yeast Mot1 SUMO inactive
Cc1cc(-c2ccc(C(C)C)c(S(=O)(=O)N3CC(=O)Nc4ccccc43)c2)on1	Mot1-301 SUMO 580.6 (no result: KCC2 mod) | Yeast Mot1 SUMO inactive
O=C(CCN1C(=O)C2CCCCC2C1=O)N1CCN(S(=O)(=O)c2c(F)cccc2F)CC1 (stereo not given)	none (no result: KCC2 mod)
N#CC(CC(=O)c1ccc(F)cc1)c1ccc2c(c1)OCO2 (stereo not given)	Mot1-301 SUMO 420.4 (no result: KCC2 mod) | Yeast Mot1 SUMO inactive
O=C(NCc1ccco1)c1ccc(CNc2c(N3CCCCC3)c(=O)c2=O)cc1	none
COc1cc([N+](=O)[O-])ccc1NC(=O)Nc1cccnc1	none (no result: KCC2 mod)
COc1ccccc1-c1c(-c2ccc(OCC(=O)NN)cc2O)n[nH]c1C(F)(F)F	none
CCCN1C2CCCC1CC(NC(=O)c1ccccc1OCC)C2 (stereo not given)	none
O=C(CCSc1nnc(-c2ccncc2)o1)Nc1ccc(Cl)cc1	Mot1-301 SUMO 450 | Yeast Mot1 SUMO inactive
COc1ccc(/C=C(\CC(=O)O)c2nc3ccccc3s2)cc1O	none

High-throughput results from PubChem BioAssay.
